Bioassay records deposited in PubChem BioAssay by several laboratories.
Sampled rows, rich in hits. Any-hit rate of the full collection: about 27%.
Cav3 T inh – Cav3.2 calcium influx blockers – cell-based, Fluo-4 calcium fluorescence, FDSS, MLSMR library, primary screen; Voltage-dependent T-type calcium channel subunit alpha-1H (Homo sapiens), O95180; Cav3.2-expressing cells; stronger effect = lower value; B-score at 10 µM; 100,000 tested, 4% active; AID 449739, 2010;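 active = single-dose well whose peak fluorescence ratio is a statistical outlier from its plate by either plate-standardised score or position-corrected B-score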
Target sequence (O95180 whole entry, looked up): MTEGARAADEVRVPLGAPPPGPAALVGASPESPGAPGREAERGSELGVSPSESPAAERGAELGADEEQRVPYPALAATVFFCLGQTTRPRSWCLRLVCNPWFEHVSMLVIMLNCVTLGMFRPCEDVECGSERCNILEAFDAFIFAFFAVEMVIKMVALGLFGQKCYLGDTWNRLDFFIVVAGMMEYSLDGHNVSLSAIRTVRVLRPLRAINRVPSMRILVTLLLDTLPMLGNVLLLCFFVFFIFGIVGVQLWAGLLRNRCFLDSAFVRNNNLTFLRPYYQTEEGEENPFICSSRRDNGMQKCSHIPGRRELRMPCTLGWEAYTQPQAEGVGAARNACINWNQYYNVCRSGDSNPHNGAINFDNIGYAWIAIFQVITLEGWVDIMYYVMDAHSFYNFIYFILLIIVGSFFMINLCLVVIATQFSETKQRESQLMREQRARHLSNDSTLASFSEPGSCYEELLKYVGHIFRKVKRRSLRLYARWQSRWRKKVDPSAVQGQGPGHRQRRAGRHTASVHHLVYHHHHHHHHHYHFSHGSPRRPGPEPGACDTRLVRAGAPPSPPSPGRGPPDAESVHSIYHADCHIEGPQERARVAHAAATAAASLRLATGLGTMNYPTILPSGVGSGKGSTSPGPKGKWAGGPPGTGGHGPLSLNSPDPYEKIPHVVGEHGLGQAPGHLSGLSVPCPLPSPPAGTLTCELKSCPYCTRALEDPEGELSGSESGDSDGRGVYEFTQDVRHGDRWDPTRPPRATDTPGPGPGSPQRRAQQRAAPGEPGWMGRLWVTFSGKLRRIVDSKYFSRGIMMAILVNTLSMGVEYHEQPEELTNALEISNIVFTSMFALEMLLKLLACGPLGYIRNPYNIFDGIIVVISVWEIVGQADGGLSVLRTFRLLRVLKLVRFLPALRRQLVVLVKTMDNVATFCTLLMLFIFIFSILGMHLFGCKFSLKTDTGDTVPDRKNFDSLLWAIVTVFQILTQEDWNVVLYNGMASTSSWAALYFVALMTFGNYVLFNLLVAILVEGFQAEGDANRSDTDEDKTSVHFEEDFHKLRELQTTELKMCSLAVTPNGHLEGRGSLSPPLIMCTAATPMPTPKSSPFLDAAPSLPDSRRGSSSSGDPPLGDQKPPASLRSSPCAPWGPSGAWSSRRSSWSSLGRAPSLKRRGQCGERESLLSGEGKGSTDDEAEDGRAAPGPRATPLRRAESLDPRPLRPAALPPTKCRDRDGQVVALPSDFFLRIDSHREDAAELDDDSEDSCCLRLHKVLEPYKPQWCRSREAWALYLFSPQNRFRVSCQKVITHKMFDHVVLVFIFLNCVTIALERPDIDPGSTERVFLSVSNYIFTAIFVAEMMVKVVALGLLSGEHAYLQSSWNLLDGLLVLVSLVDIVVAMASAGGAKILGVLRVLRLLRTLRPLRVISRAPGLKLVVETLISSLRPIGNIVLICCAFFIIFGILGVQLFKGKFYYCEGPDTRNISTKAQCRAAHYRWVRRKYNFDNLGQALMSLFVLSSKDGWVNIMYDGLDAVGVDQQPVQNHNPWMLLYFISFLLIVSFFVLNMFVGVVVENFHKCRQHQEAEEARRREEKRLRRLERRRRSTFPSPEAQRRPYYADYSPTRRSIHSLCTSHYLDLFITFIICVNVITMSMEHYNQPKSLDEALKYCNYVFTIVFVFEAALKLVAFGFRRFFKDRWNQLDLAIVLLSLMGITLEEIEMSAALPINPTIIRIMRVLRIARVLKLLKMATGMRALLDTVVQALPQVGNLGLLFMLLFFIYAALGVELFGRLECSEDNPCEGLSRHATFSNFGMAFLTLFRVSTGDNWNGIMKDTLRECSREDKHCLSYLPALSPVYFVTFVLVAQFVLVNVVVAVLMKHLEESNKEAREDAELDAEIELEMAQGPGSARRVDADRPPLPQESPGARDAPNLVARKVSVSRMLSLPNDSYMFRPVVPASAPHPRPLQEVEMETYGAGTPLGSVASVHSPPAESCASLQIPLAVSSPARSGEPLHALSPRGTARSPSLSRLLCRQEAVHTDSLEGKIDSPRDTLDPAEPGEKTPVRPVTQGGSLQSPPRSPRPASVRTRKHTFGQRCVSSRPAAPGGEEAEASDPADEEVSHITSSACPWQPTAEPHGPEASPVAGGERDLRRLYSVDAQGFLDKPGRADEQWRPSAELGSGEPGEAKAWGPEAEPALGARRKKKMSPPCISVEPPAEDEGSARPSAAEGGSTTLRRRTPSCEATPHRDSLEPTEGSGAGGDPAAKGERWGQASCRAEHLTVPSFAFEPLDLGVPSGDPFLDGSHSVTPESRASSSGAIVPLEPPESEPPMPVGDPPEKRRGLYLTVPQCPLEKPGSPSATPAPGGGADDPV
CYP2C19 inh – blockers of cytochrome P450 2C19 activity – biochemical, luminescence, ADME assay, primary screen; P33261; CYP2C19 Supersomes, luciferin-H EGE luminescence, 30 min; inhibition, % at 5 µM; 96,000 tested, 21% active; AID 778, 2007;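 active = CYP2C19 inhibition above a set limit at 5 µM in the primary screen, cut at about 50% in these data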;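 also: plate controls were negative control wells for no effect and 2.5 mM tranylcypromine positive control for full effect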
CYP2C9 act – human CYP2C9 activators, primary screen, biochemical, luminescence; 96,000 tested, 1.4% active; activation factor at 5 µM; Cytochrome P450 2C9 (Homo sapiens), P11712; recombinant CYP2C9, luciferin-H conversion; stronger effect = higher value; factor 1 = untreated enzyme, 0 = blocked;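 active = activation factor of 2 or more for CYP2C9 at a 5 µM dose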;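 also: 0 = sulfaphenazole-blocked wells and 1 = vehicle-only wells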
CYP2C9 inh – blockers of cytochrome P450 2C9 activity – biochemical, luminescence, ADME assay, primary screen; CYP2C9 Supersomes, luciferin-H conversion; inhibition, % at 5 µM; 96,000 tested, 20% active; AID 777, 2007;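 active = blocking of liver enzyme CYP2C9 beyond about 50% at 5 µM, limit read from the data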
CYP2C19 activ – human CYP2C19 activators, primary screen, biochemical, luminescence; activation factor at 5 µM; 96,000 tested, under 10 active; Cytochrome P450 2C19 (Homo sapiens), P33261; recombinant CYP2C19, luciferin-H EGE luminescence; stronger effect = higher value; 0 = fully inhibited enzyme, 1 = untreated enzyme;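 active = activation factor of at least 2 at 5 µM in the primary screen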;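 also: 0 = wells with 2.5 mM tranylcypromine and 1 = vehicle-only wells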
Rev-RRE block – HIV-1 Rev-RRE binding inhibitors, primary screen, biochemical, FRET, protein-RNA interaction | 97,000 tested, 0.79% active | inhibition, % at 8 µM | AID 704, 2007 | P05866 | Rev peptide-RRE RNA binding;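 active = inhibition above the screen-wide mean plus 3 SD, cut at about 35% in these data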;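 also: 0% = median DMSO wells and 100% = median Neomycin B control wells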
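assay system = Cy5-tagged RRE RNA duplex with fluorescein-tagged Rev peptide | incubation = 5 + 15 min at 25 °C | also added = labelled Rev peptide | measure = % inhibition of FRET ratio versus controls | benchmarks = DMSO wells as 0% and neomycin B wells as 100% inhibition | measured by = FRET fluorescence readout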
* marks the source's active call; other numbers are inactive results; nt = not tested or not shown.

SMILES	Cav3 T inh	CYP2C19 inh	CYP2C9 act	CYP2C9 inh	CYP2C19 activ	Rev-RRE block
N#Cc1c(N)c(C#N)c(-c2ccc3c(c2)OCO3)c2c1CCCC2	-0.109	-1.7	1	-1.6	1	nt
O=C(NCCOc1ccccc1)c1cncc(Br)c1	1.59	84.0*	0.7	32.3	0.2	4.3
O=S(=O)(c1ccccc1)c1nc(-c2ccco2)oc1N1CCOCC1	0.316	39.2	0.9	14.4	0.6	4.0
CCCn1c2ccccc2c2nnc(SCC(=O)Nc3nnc(CC(=O)OCC)s3)nc21	2.07	94.6*	0	98.4*	0.1	11.9
CC(=O)NCc1cccc(CNC(C)=O)n1	-0.372	0.6	1.1	-8.5	1	7.5
O=C(NCCC1=CCCCC1)c1coc(=O)c(Br)c1	0.168	33.1	0.7	33.4	0.7	-0.8
COC(=O)c1ccc(CC(=O)c2ccc(O)cc2O)o1	0.232	31.0	0.5	52.5*	0.7	24.6
Cc1ccc(-c2cc(C(=O)N/N=C/c3c(C)nn(-c4ccccc4)c3C)[nH]n2)cc1	nt	28.8	0.8	24.6	0.7	4.1
Cc1cc(-c2ccc3c(c2)COc2c4ccccc4nn2-3)on1	0.0275	nt	nt	nt	nt	nt
COc1ccc(OC)c(N=C(C)C2=C(O)COC2=O)c1	-0.176	33.6	0.8	17.5	0.7	nt
O=C(CSc1n[nH]c(-c2ccccc2)n1)c1ccccc1	-0.119	46.6	0.8	24.7	0.5	1.8
Cc1cccc(C)c1N(CC(=O)NN=C1CCCCCC1)S(C)(=O)=O	-0.789	21.5	0.8	17.1	0.8	1.1
COc1ccc(-n2cnc3cc(NCc4ccccn4)ccc32)cc1	0.564	8.1	0.6	43.6	0.9	-0.5
N#Cc1c(N)c(C#N)c(-c2ccc(O)cc2)c2c1CCCC2	-5.61*	36.8	1.4	-36.0	0.6	8.5
COC(=O)c1nc2n(n1)C(c1cc(OC)ccc1OC)C(C(=O)OC1CCCCC1)=C(C)N2 (configuration not stated)	-4.83*	47.1	0.3	67.8*	0.5	7.1
COc1cc(CC(=O)OCC(=O)Nc2ccc(S(=O)(=O)N3CCCC3)cc2)cc(OC)c1OC	-1.53	13.7	0.4	60.8*	0.9	9.8
Cc1nn(Cc2ccc(Cl)c(Cl)c2)c(C)c1NC(=O)c1sc2ccccc2c1Cl	-8.11*	69.7*	0.1	86.7*	0.3	6.5
Cc1ccccc1NC(=O)CSC1=C(C#N)C(c2ccsc2)CC(=O)N1 (configuration not stated)	-1.39	27.4	1.4	-44.8	0.7	7.5
CC(C)c1ccc(NC(=O)C(c2ccc3c(c2)OCO3)N2CCC3(CC2)OCCO3)cc1 (configuration not stated)	-7.52*	5.6	0.9	8.3	0.9	nt
CCn1cc(C(=O)NC2CCc3ccccc32)c(=O)c2ccc(C)nc21 (configuration not stated)	-0.607	23.6	1.1	-5.7	0.8	-1.8
Cc1sc2nc(SCC(=O)NCc3ccco3)n(CCc3ccccc3)c(=O)c2c1C	-1.08	40.2	0.3	65.0*	0.6	8.2
CCOC(=O)N1CCN(C(=O)c2ccc(Cl)c(S(=O)(=O)N3CCOCC3)c2)CC1	1.17	0.7	0.9	8.8	1	3.5
CCN1CCN(CCCNC(=O)C2c3ccccc3C(=O)N(C)C2c2ccc(OC)cc2)CC1 (configuration not stated)	-5.56*	-13.8	1	-2.5	1.1	-4.1
CCOC(=O)c1cnc(SC)nc1Nc1cccc(F)c1	0.642	35.2	0.3	69.7*	0.6	6.3
Cc1ccc(C(=O)N2c3ccc(F)cc3CCC2C)o1 (configuration not stated)	nt	53.3*	0.7	27.0	0.5	5.8
SMILES	Cav3 T inh	CYP2C19 inh	CYP2C9 act	CYP2C9 inh	CYP2C19 activ	Rev-RRE block
Clc1ccc(N=c2ssnc2Cl)cc1	-0.556	nt	nt	nt	nt	9.6
Cc1nn(C)c(C)c1NS(=O)(=O)c1ccccc1	-0.0726	27.2	0.9	7.3	0.7	5.3
CN(C)c1nc(NCc2ccccc2)nc(Oc2ccc(=O)[nH]n2)n1	0.193	59.6*	0.9	14.5	0.4	9.6
O=C1NCCN1Cc1cccc(Cl)c1	1.5	nt	nt	nt	nt	3.6
CCn1cc(Cl)c(C(=O)Nc2nc3ccccc3n2CCN2CCCCC2)n1	-2.43	0.0	1	4.0	1	0.1
CCc1ccc2[nH]c(=O)c(C(c3nnnn3CCOC)N3CCN(c4ccccc4)CC3)cc2c1 (configuration not stated)	-1.79	49.1	0.3	68.7*	0.5	2.9
COC(=O)c1sccc1NC(=O)c1cc2c(s1)CCCC2	nt	36.2	0.4	61.2*	0.6	16.0
CCN1CCc2nc(NC(=O)c3ccccc3)sc2C1	nt	2.3	1	-0.4	1	20.6
COc1ccccc1OCc1ccc(C(=O)N(C)C)o1	0.944	20.5	1	4.0	0.8	2.0
Cc1ccc(SCCCCN2C(=O)NC(C)(C)C2=O)cc1	0.632	88.0*	0.2	77.4*	0.1	5.6
COc1ccc(OCC(=O)Nc2ncc3c(n2)CC(C)(C)CC3=O)cc1	0.0184	-1.0	1	1.6	1	-3.8
C=CCn1c(COc2ccccc2)nnc1SCC(=O)C(C)(C)C	-0.128	64.9*	0.6	44.2	0.4	0.3
O=S(=O)(NC1CCCC1)c1ccc(Br)s1	0.0252	96.5*	0.4	60.9*	0	4.4
C#CCOCCOCCOCCNc1nc(N2CCN(C(=O)[C@H](CCCCN)n3cc([C@@H](N)C(C)CC)nn3)CC2)nc(N2CCN(C(=O)[C@H](CCCCN)n3cc([C@@H](N)CC(C)C)nn3)CC2)n1 (some centres not stated)	1.1	nt	nt	nt	nt	nt
CCOC(=O)c1c(NC(=O)CSc2nnnn2C)sc(CC)c1C	-1.89	83.2*	0.5	47.8	0.2	nt
COCCn1nnnc1CN(CCc1ccc(OC)c(OC)c1)Cc1cc2ccc(C)cc2[nH]c1=O	0.708	58.6*	0.4	60.8*	0.4	9.7
